2 compounds from ChEMBL document CHEMBL1629550 (Antimicrob Agents Chemother, 2008) can be followed below.

Calls of active or inactive are those of the source. The rule behind the calls is not given here.

The nature of series [1]: AUC (24 hrs) in plasma in Listeria monocytogenes EGD-e infected BALB/c mouse central nervous system listeriosis model at 50 mg/kg, ip administered 36 hrs postinfection as single dose. Format: ADME, organism-based. Also noted: time < 24 hr, dose 50 mg/kg, route intraperitoneal. In short, it runs like this:
(§1)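 Female BALB/c mice, 7–8 weeks old, were infected i.v. via the tail vein with 1 × 10^5 EGD-e. At 36 h they received one i.p. dose of 50 mg·kg−1 in isotonic saline. Groups of six were killed at 0–480 min. Blood-cleared brain homogenate and plasma were deproteinized with acetonitrile, with ciprofloxacin as internal standard, and analysed by reverse-phase HPLC with fluorescence detection (ex 290/em 550 nm). Cmax was read from the curves; AUC24 was calculated by the trapezoidal rule.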

Series [2] concerns Listeria monocytogenes. The experiment in a line: Antibacterial activity against Listeria monocytogenes EGD-e in BALB/c mouse central nervous system listeriosis model assessed as reduction in bacterial count in liver at 50 mg/kg, ip administered 36 hrs postinfection as single dose measured within 1 hr. Format: functional, organism-based. Also noted: dose 50 mg/kg. In short, it runs like this:
(§2)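 Female BALB/c mice (7–8 weeks) were infected i.v. with 1 × 10^5 EGD-e and given one i.p. dose of 50 mg·kg−1 at 36 h; saline was given to controls. Groups of three were sampled at 1, 6, 24 and 48 h. Blood and homogenized liver, spleen and brain were serially diluted 10-fold on BHI agar and counted after 24 h at 37°C. Results are mean ± SE log10 CFU/organ or per ml blood.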

Series [3] is described as follows: Cmax in plasma in Listeria monocytogenes EGD-e infected BALB/c mouse central nervous system listeriosis model at 50 mg/kg, ip administered 36 hrs postinfection as single dose. Format: ADME, organism-based. Also noted: dose 50 mg/kg, route intraperitoneal. In short, it runs like this: as §1
The subject of series [4] is Listeria monocytogenes. The series is described as follows: Antibacterial activity against Listeria monocytogenes EGD-e in BALB/c mouse central nervous system listeriosis model assessed as mouse survival at 50 mg/kg, ip administered 36 hrs postinfection every 12 hrs for 5 days measured after 2 months. It counts as functional, organism-based. Details: dose 50 mg/kg. In short, it runs like this: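 BALB/c females were infected i.v. with 1 × 10^5 EGD-e. Starting 36 h after infection, they were dosed i.p. at 50 mg·kg−1 every 12 h for 5 days (n = 20); saline controls n = 5. Deaths were checked twice daily from 36 h post-infection. Survivors were followed for 2 months for relapse, and survival was analysed by Kaplan-Meier.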

Series [5] relates to Listeria monocytogenes. The experiment in a line: Antibacterial activity against Listeria monocytogenes EGD-e in BALB/c mouse central nervous system listeriosis model assessed as increase in mouse survival at 50 mg/kg, ip administered 36 hrs postinfection as single dose. Format: functional. The conditions noted are these: route intraperitoneal. In a few lines:
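Female BALB/c mice, 7–8 weeks old, were infected via the lateral tail vein with 1 × 10^5 EGD-e in 0.5 ml saline. At 36 h they received a single 50 mg·kg−1 i.p. dose in isotonic saline (0.1 ml), with n = 12. Controls got saline (n = 5). Death was checked twice daily from 36 h, and survivors were followed 2 months. Results were plotted as Kaplan-Meier estimates.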

The test system of series [6] is Listeria monocytogenes. The experiment in a line: Antibacterial activity against Listeria monocytogenes EGD-e in BALB/c mouse central nervous system listeriosis model assessed as increase in mouse survival at 50 mg/kg, ip administered 36 hrs postinfection every 12 hrs for 5 days. Format: functional. The conditions noted are these: route intraperitoneal. In a few lines:
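Female BALB/c mice, 7–8 weeks old, were infected i.v. via the tail vein with 1 × 10^5 EGD-e in 0.5 ml saline. From 36 h they received 50 mg·kg−1 i.p. in isotonic saline (0.1 ml) every 12 h for 5 days, with n = 20. Controls got saline (n = 5). Death was checked twice daily, and survivors were followed 2 months for relapse. Results were plotted as Kaplan-Meier estimates.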

Series [7] deals with Listeria monocytogenes. The series is described as follows: Antibacterial activity against Listeria monocytogenes EGD-e in BALB/c mouse central nervous system listeriosis model assessed as reduction in bacterial count in spleen at 50 mg/kg, ip administered 36 hrs postinfection as single dose measured within 1 hr. Details: dose 50 mg/kg. It counts as functional, organism-based. In short, it runs like this:
as §2

In series [8] the test system is Listeria monocytogenes. The experiment in a line: Antibacterial activity against Listeria monocytogenes EGD-e in BALB/c mouse central nervous system listeriosis model assessed as reduction in bacterial count in spleen at 50 mg/kg, ip administered 36 hrs postinfection as single dose measured within 6 hr. It counts as functional, organism-based. Details: dose 50 mg/kg. In short, it runs like this:
as §2

For series [9], the system named is Listeria monocytogenes. The series is described as follows: Antibacterial activity against Listeria monocytogenes EGD-e in BALB/c mouse central nervous system listeriosis model assessed as reduction in bacterial count in liver at 50 mg/kg, ip administered 36 hrs postinfection as single dose measured within 6 hr. It counts as functional, organism-based. Also noted: dose 50 mg/kg. In a few lines: as §2

For series [10], the system named is Listeria monocytogenes. The series is described as follows: Antibacterial activity against Listeria monocytogenes EGD-e in BALB/c mouse central nervous system listeriosis model assessed as log reduction in bacterial CFU per ml of blood at 50 mg/kg, ip administered 36 hrs postinfection as single dose measured within 1 hr. Format: functional. Particulars: route intraperitoneal. In short, it runs like this: as §2

`COc1c(N2C[C@@H]3CCCN[C@@H]3C2)c(F)cc2c(=O)c(C(=O)O)cn(C3CC3)c12` [MOXIFLOXACIN] returned an area under the curve (AUC) at 24 h in [1] of 27100 ng·h/mL. Moreover, the result in the series on Listeria monocytogenes [2], with Listeria monocytogenes [4] and in the series on Listeria monocytogenes [7] was Active. The peak level in series [3] (Cmax) was 17300 ng/mL. Further, the Time in the series with Listeria monocytogenes [5] was 24 h. Also, the Activity in the series on Listeria monocytogenes [6] was determined as 100%.

With `CC1(C)S[C@@H]2[C@H](NC(=O)[C@H](N)c3ccc(O)cc3)C(=O)N2[C@H]1C(=O)O` [AMOXICILLIN], the outcome with Listeria monocytogenes [8], with Listeria monocytogenes [9] and in the series with Listeria monocytogenes [4] was Active. The Time in the series on Listeria monocytogenes [5] was determined as 12 h. Besides, the Activity with Listeria monocytogenes [6] is recorded as 75%. In addition, the FC in the series on Listeria monocytogenes [10] is given as 1.
